Results as given in ChEMBL document CHEMBL1122004, “alpha-Adrenergic agents. 2. Synthesis and alpha 1-agonist activity of 2-aminotetralins” (J Med Chem, 1982).

What was measured:
[1] = Alpha-1 adrenergic receptor activation causing vasoconstriction in the isolated rabbit ear artery; assay type: functional, tissue-based; conditions: Oryctolagus cuniculus
Outline: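 Isolated rabbit ear artery segments with cocaine 2×10^-6 g/mL present throughout to block neuronal uptake. A cumulative norepinephrine curve (10^-8 to 3×10^-6 M) is run first to set the maximum response. After washout, a cumulative test-drug curve is run, stepping concentration once the response is stable. EC50 = concentration giving 50% of the NE maximum.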

[2] = target: Adrenergic receptor alpha-1 (Homo sapiens) (UniProt P35348+P25100+P35368); assay: Dissociation constant for Alpha-1-adrenergic receptor was determined before and after addition of phentolamine; conditions: Oryctolagus cuniculus
Outline: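 Rabbit ear artery with cocaine 2×10^-6 g/mL. After cumulative NE and test-drug curves and washout, phentolamine 10^-7 M is superfused for 30 min of equilibration. NE and test-drug curves are then repeated. K_B for phentolamine = [phentolamine]/((EC50 with phentolamine / EC50 without) − 1).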

**Q.** Which EC50 [1] does the source give for `CCNC1CCc2c(I)ccc(OC)c2C1` (stereo not drawn) here?
**A.** Its EC50 is 21 nM.

**Q.** What about the Kb [2] of the same compound?
**A.** Its Kb is 11 nM.

**Q.** What does the source list for `COc1ccc(OC)c2c1CCC(N)C2` (stereo not drawn)?
**A.** EC50 [1]: 120 nM; Kb [2]: 6 nM

**Q.** For `CCNC1CCc2c(SC)ccc(OC)c2C1` (stereo not drawn), which EC50 [1] is on record?
**A.** Its EC50 is 26 nM.

**Q.** Which EC50 [1] does the source give for `COc1ccc(OC)c2c1CCC(N(C)C)C2` (stereo not drawn) here?
**A.** The EC50 was 81 nM.

**Q.** And the Kb [2]?
**A.** The Kb was 15 nM.

**Q.** What does the source list for `CCNC1CCc2c(OC)ccc(OC)c2C1` (stereo not drawn)?
**A.** EC50 [1]: 81 nM; Kb [2]: 8 nM

**Q.** Which results are given for `CCNC1CCc2c(OC)ccc(I)c2C1` (stereo not drawn)?
**A.** EC50 [1]: 64 nM; Kb [2]: 12 nM

**Q.** Which EC50 [1] does the source give for `COc1cc2c(cc1OC)CC(N)CC2` (stereo not drawn) here?
**A.** Its EC50 is over 10000 nM.

**Q.** For `COc1cccc2c1CCC(N)C2` (stereo not drawn), which EC50 [1] is on record?
**A.** The EC50 was 2200 nM.

**Q.** What about the Kb [2] of the same compound?
**A.** Its Kb is 7 nM.

**Q.** Which EC50 [1] does the source give for `NC1CCc2ccccc2C1` (stereo not drawn) here?
**A.** Its EC50 is over 30000 nM.

**Q.** Which EC50 [1] does the source give for `CCCNC1CCc2c(OC)ccc(OC)c2C1` (stereo not drawn) here?
**A.** Its EC50 is 1100 nM.

**Q.** What about the Kb [2] of the same compound?
**A.** The Kb was 18 nM.

**Q.** Which EC50 [1] does the source give for `CCNC1CCc2c(OC)ccc(Cl)c2C1` (stereo not drawn) here?
**A.** Its EC50 is 64 nM.

**Q.** What about the Kb [2] of the same compound?
**A.** Its Kb is 14 nM.

**Q.** For `CNC1CCc2c(OC)ccc(OC)c2C1` (stereo not drawn), which EC50 [1] is on record?
**A.** The EC50 was 86 nM.

**Q.** What about the Kb [2] of the same compound?
**A.** The Kb was 11 nM.

**Q.** For `CCNC1CCc2c(Sc3ccccc3)ccc(OC)c2C1` (stereo not drawn), which EC50 [1] is on record?
**A.** Its EC50 is 700 nM.

**Q.** For `NC[C@H](O)c1ccc(O)c(O)c1` [NOREPINEPHRINE], which EC50 [1] is on record?
**A.** The EC50 was 150 nM.

**Q.** Which EC50 [1] does the source give for `CCNC1CCc2c(OC)ccc(SC)c2C1` (stereo not drawn) here?
**A.** Its EC50 is 140 nM.

**Q.** What about the Kb [2] of the same compound?
**A.** Its Kb is 16 nM.

**Q.** Which results are given for `COc1ccc(SC)c2c1CC(N(C)C)CC2` (stereo not drawn)?
**A.** EC50 [1]: 14 nM; Kb [2]: 9 nM

**Q.** With `COc1ccc(SC)c2c1CC(N)CC2` (stereo not drawn) as the compound, how does the EC50 [1] read?
**A.** Its EC50 is 12 nM.

**Q.** What about the Kb [2] of the same compound?
**A.** Its Kb is 5 nM.

**Q.** With `CCNC1CCc2c(N)ccc(OC)c2C1` (stereo not drawn) as the compound, how does the EC50 [1] read?
**A.** Its EC50 is 5300 nM.

**Q.** For `COc1ccc(Cl)c2c1CCC(N)C2` (stereo not drawn), which EC50 [1] is on record?
**A.** The EC50 was 230 nM.

**Q.** What about the Kb [2] of the same compound?
**A.** The Kb was 13 nM.

**Q.** Which EC50 [1] does the source give for `CCNC1CCc2ccc(OC)c(OC)c2C1` (stereo not drawn) here?
**A.** Its EC50 is over 10000 nM.

**Q.** Which EC50 [1] does the source give for `Cc1ccc(C)c2c1CCC(N)C2` (stereo not drawn) here?
**A.** The EC50 was 10000 nM.

**Q.** Which EC50 [1] does the source give for `COc1cccc2c1CC(N)CC2` (stereo not drawn) here?
**A.** The EC50 was 1700 nM.

**Q.** And the Kb [2]?
**A.** Its Kb is 12 nM.

**Q.** With `COc1ccc(OC)c(C(O)C(C)N)c1` (stereo not drawn) [METHOXAMINE] as the compound, how does the EC50 [1] read?
**A.** Its EC50 is 720 nM.

**Q.** What about the Kb [2] of the same compound?
**A.** The Kb was 11 nM.
